Laboratory results published in ChEMBL document CHEMBL1153533, “Phosphoramidate prodrugs of 2'-C-methylcytidine for therapy of hepatitis C virus infection” (J Med Chem, 2009).

Experiments:
[1] = test system: Hepatitis C virus; assay: Antiviral activity against HCV infected in human HBI10A cells by subgenomic viral replicon assay; assay type: functional, organism-based, Hepacivirus hominis
[2] = Selectivity index, ratio of CC50 for human HBI10A cells to EC50 for HCV infected in human HBI10A cells
Procedure, shortened: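 Subgenomic HCV replicon assay gives EC₅₀ (n = 2-9 independent determinations). CC₅₀ is the concentration cutting cell viability by 50%. SI = CC₅₀/EC₅₀.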

[3] = Cytotoxicity against human HBI10A cells
[4] = test system: Hepacivirus hominis; assay: Inhibition of HCV NS5B polymerase by cell-based assay
[5] = Drug concentration in hamster liver assessed as nucleoside triphosphate level at 1.5 umol/kg, sc after 6 hrs; conditions: cricetinae, in vivo
[6] = test system: Liver; assay: Drug concentration in rat liver assessed as nucleoside triphosphate level at […], sc after 6 hrs; assay type: ADME, organism-based; conditions: in vivo, read-out: Drug uptake
[7] = test system: Hepatitis C virus; assay: Antiviral activity against HCV assessed as logarithmic reduction in plasma viral RNA at 1500 mg, po BID after 14 days; assay type: functional, Hepacivirus hominis
[8] = test system: Hepatitis C virus; assay: Antiviral activity against HCV assessed as logarithmic reduction in plasma viral RNA at 1500 mg, QD after 14 days; assay type: functional, Hepacivirus hominis
[9] = test system: Hepatitis C virus; assay: Antiviral activity against HCV infected in human HBI10A cells at 20 uM by subgenomic viral replicon assay; assay type: functional, Hepacivirus hominis
[10] = test system: Liver; assay: Drug level in rat liver assessed as nucleoside triphosphate level at 1 mg/kg, sc after 24 hrs; assay type: ADME, organism-based; design: dose 1 mg/kg, route subcutaneous; conditions: in vivo, read-out: Drug uptake
[11] = test system: Hamster; assay: AUC (0 to 48 hrs) in hamster at 1 mg/kg, sc; assay type: ADME, organism-based, Plasma; design: time < 48 hr, dose 1 mg/kg, route subcutaneous; conditions: cricetinae, in vivo
[12] = Drug level in rabbit liver assessed as nucleoside triphosphate level at 1 mg/kg, sc after 24 hrs; assay type: ADME, organism-based, Oryctolagus cuniculus; design: dose 1 mg/kg, route subcutaneous; conditions: in vivo, read-out: Drug uptake
[13] = Drug level in hamster liver assessed as nucleoside triphosphate level at 1 mg/kg, sc after 24 hrs; assay type: ADME, organism-based; design: dose 1 mg/kg, route subcutaneous; conditions: cricetinae, in vivo, read-out: Drug uptake
[14] = test system: Hepatocyte; assay: Stability in cryopreserved primary human hepatocytes assessed as increase in intracellular nucleoside triphosphate formation by LC-MS/MS analysis; assay type: ADME, cell-based
[15] = Stability in human HBI10A cells assessed as intracellular nucleoside triphosphate AUC (0 to 24 hrs) at 100 uM by LC-MS/MS analysis
[16] = test system: Hepatitis C virus; assay: Antiviral activity against HCV assessed as logarithmic reduction in plasma viral RNA at 800 mg, po BID after 14 days; assay type: functional, Hepacivirus hominis

SMILES	EC50 ([1]; Hepatitis C virus, HBI10A)	Ratio CC50/EC50 [2]	CC50 [3]	also measured
CCOC(=O)[C@H](Cc1c[nH]c2ccccc12)NP(=O)(OC[C@H]1O[C@@H](n2ccc(N)nc2=O)[C@](C)(O)[C@@H]1O)Oc1ccc(Cl)cc1 (single isomer, unassigned)	17 µM	>3	> 50 µM	
COCCCOC(=O)[C@H](C)NP(=O)(OC[C@H]1O[C@@H](n2ccc(N)nc2=O)[C@](C)(O)[C@@H]1O)Oc1ccccc1 (stereo partly specified)	1.9 µM		> 20 µM	
CCOC(=O)[C@H](C)NP(=O)(OC[C@H]1O[C@@H](n2ccc(N)nc2=O)[C@](C)(O)[C@@H]1O)Oc1ccccc1C (stereo partly specified)	0.18 µM	50	9 µM	
C[C@@]1(O)[C@H](O)[C@@H](CO)O[C@H]1n1ccc(N)nc1=O				Activity [4]: 2 µM
CCOC(=O)[C@H](C)NP(=O)(OC[C@H]1O[C@@H](n2ccc(N)nc2=O)[C@](C)(O)[C@@H]1O)Oc1ccc2c(ccn2C(=O)OC(C)(C)C)c1 (stereo partly specified)	0.5 µM	40	> 20 µM	
COC(=O)CCNP(=O)(OC[C@H]1O[C@@H](n2ccc(N)nc2=O)[C@](C)(O)[C@@H]1O)Oc1ccc(Cl)cc1 (mixture of isomers)	> 20 µM		> 20 µM	
COC(=O)[C@H](Cc1ccccc1)NP(=O)(OC[C@H]1O[C@@H](n2ccc(N)nc2=O)[C@](C)(O)[C@@H]1O)Oc1ccc(Cl)cc1 (mixture of isomers)	> 20 µM		> 20 µM	
COC(=O)[C@H](C)NP(=O)(OC[C@H]1O[C@@H](n2ccc(N)nc2=O)[C@](C)(O)[C@@H]1O)Oc1ccc(OC)cc1 (mixture of isomers)	3.7 µM	>13	> 50 µM	
CCCC(CCC)C(=O)OCCNP(=O)(O)OC[C@H]1O[C@@H](n2ccc(N)nc2=O)[C@](C)(O)[C@@H]1O				Drug uptake [5]: 13 µM; concentration [6]: 36 µM
CCOC(=O)[C@H](C)NP(=O)(OC[C@H]1O[C@@H](n2ccc(N)nc2=O)[C@](C)(O)[C@@H]1O)Oc1ccc(Cl)cc1 (stereo partly specified)			> 20 µM	EC50 ([1]; hbi10a): 1 µM
CC(C)C(=O)OC[C@H]1O[C@@H](n2ccc(N)nc2=O)[C@](C)(F)[C@@H]1OC(=O)C(C)C [MERICITABINE]				Activity [7]: 2.7
CCCCOC(=O)[C@H](C)NP(=O)(OC[C@H]1O[C@@H](n2ccc(N)nc2=O)[C@](C)(O)[C@@H]1O)Oc1ccccc1Cl (stereo partly specified)	0.87 µM	>23	> 20 µM	
COC(=O)[C@@H](C)NP(=O)(OC[C@H]1O[C@@H](n2ccc(N)nc2=O)[C@](C)(O)[C@@H]1O)Oc1ccc(Cl)cc1 (mixture of isomers)	7.7 µM	>2.5	> 20 µM	
CCOC(=O)[C@H](C)NP(=O)(OC[C@H]1O[C@@H](n2ccc(N)nc2=O)[C@](C)(O)[C@@H]1O)Oc1ccc(C[C@H](N)C(=O)OC)cc1 (stereo partly specified)	> 20 µM		> 20 µM	
CCOC(=O)[C@H](C)NP(=O)(OC[C@H]1O[C@@H](n2ccc(N)nc2=O)[C@](C)(O)[C@@H]1O)Oc1cccc2ccccc12 (stereo partly specified)	0.2 µM	75	15 µM	
CCCC[C@H](NP(=O)(OC[C@H]1O[C@@H](n2ccc(N)nc2=O)[C@](C)(O)[C@@H]1O)Oc1ccc(Cl)cc1)C(=O)OCC (mixture of isomers)	1.5 µM	>13	> 20 µM	

SMILES	EC50 ([1]; Hepatitis C virus, HBI10A)	Ratio CC50/EC50 [2]	CC50 [3]	also measured
CCCCOC(=O)[C@H](C)NP(=O)(OC[C@H]1O[C@@H](n2ccc(N)nc2=O)[C@](C)(O)[C@@H]1O)Oc1cccc2ccccc12 (stereo partly specified)	0.09 µM		9 µM	
CCOC(=O)[C@H](CC(C)C)NP(=O)(OC[C@H]1O[C@@H](n2ccc(N)nc2=O)[C@](C)(O)[C@@H]1O)Oc1ccc(Cl)cc1 (mixture of isomers)	7 µM	>7	> 50 µM	
CCOC(=O)[C@H](C)NP(=O)(OC[C@H]1O[C@@H](n2ccc(N)nc2=O)[C@](C)(O)[C@@H]1O)Oc1cc(C)c(Cl)cc1C(C)C (stereo partly specified)	0.19 µM	47	9 µM	
CCCCOC(=O)[C@H](C)NP(=O)(OC[C@H]1O[C@@H](n2ccc(N)nc2=O)[C@](C)(O)[C@@H]1O)Oc1ccc(Cl)c2ccccc12 (mixture of isomers)	0.16 µM	125	> 20 µM	
CC(C)C(=O)OC[C@@]1(N=[N+]=[N-])O[C@@H](n2ccc(N)nc2=O)[C@H](OC(=O)C(C)C)[C@@H]1OC(=O)C(C)C [BALAPIRAVIR]				Activity [8]: 1.2
CCOC(=O)[C@H](C)NP(=O)(OC[C@H]1O[C@@H](n2ccc(N)nc2=O)[C@](C)(O)[C@@H]1O)OCC(Cl)(Cl)Cl (stereo partly specified)	10 µM	>5	> 50 µM	inhibition at 20 µM [9]: 52%
COC(=O)CNP(=O)(OC[C@H]1O[C@@H](n2ccc(N)nc2=O)[C@](C)(O)[C@@H]1O)Oc1ccc(Cl)cc1 (mixture of isomers)	0.8 µM	>25	> 20 µM	
CCCC(CCC)COC(=O)[C@H](C)NP(=O)(O)OC[C@H]1O[C@@H](n2ccc(N)nc2=O)[C@](C)(O)[C@@H]1O	8.2 µM		> 100 µM	Drug uptake [5]: 39 µM; concentration [10]: 2.9 µM; AUC [11]: 700 µM·h; concentration [12]: 4.1 µM; concentration [13]: 6 µM; concentration [6]: 5 µM
CC(C)[C@H](N)C(=O)O[C@@H]1[C@@H](CO)O[C@@H](n2ccc(N)nc2=O)[C@]1(C)O [VALOPICITABINE]	7.6 µM	>13	> 100 µM	Activity [14]: Dose-dependent effect; AUC [15]: 70 µM·h; Activity [16]: 1.2
COC(=O)[C@H](C)NP(=O)(OC[C@H]1O[C@@H](n2ccc(N)nc2=O)[C@](C)(O)[C@@H]1O)Oc1ccc(C(F)(F)F)cc1 (stereo partly specified)	9.6 µM	>5	> 50 µM	
CCCOC(=O)[C@H](C)NP(=O)(OC[C@H]1O[C@@H](n2ccc(N)nc2=O)[C@](C)(O)[C@@H]1O)Oc1ccccc1 (stereo partly specified)	0.97 µM		> 20 µM	
CCOC(=O)[C@H](C)NP(=O)(OC[C@H]1O[C@@H](n2ccc(N)nc2=O)[C@](C)(O)[C@@H]1O)Oc1ccc(Cl)cc1 (single isomer, unassigned)				EC50 ([1]; hbi10a): 7.9 µM
CCOC(=O)[C@H](C)NP(=O)(OCc1ccccc1)OC[C@H]1O[C@@H](n2ccc(N)nc2=O)[C@](C)(O)[C@@H]1O (stereo partly specified)	> 20 µM		> 20 µM	
CCOC(=O)[C@H](C)NP(=O)(OC[C@H]1O[C@@H](n2ccc(N)nc2=O)[C@](C)(O)[C@@H]1O)Oc1ccc(Cl)cc1 (mixture of isomers)				EC50 ([1]; hbi10a): 1.8 µM
CCOC(=O)[C@@H](NP(=O)(OC[C@H]1O[C@@H](n2ccc(N)nc2=O)[C@](C)(O)[C@@H]1O)Oc1ccc(Cl)cc1)c1ccccc1 (mixture of isomers)	7.4 µM	>2.5	> 20 µM	
CCOC(=O)[C@H](C)NP(=O)(OC[C@H]1O[C@@H](n2ccc(N)nc2=O)[C@](C)(O)[C@@H]1O)Oc1ccccc1C(=O)OC (mixture of isomers)	11 µM	>5	> 50 µM	
